Experiments:
HOP-62 = experiment: Antiproliferative activity against human HOP62 cells after 96 hrs by WST-1 assay; assay type: functional; settings: HOP-62, 96 h
SF-539 = experiment: Antiproliferative activity against human SF539 cells after 96 hrs by WST-1 assay; assay type: functional; settings: SF-539, 96 h
UACC-62 = experiment: Antiproliferative activity against human UACC62 cells after 96 hrs by WST-1 assay; assay type: functional; settings: UACC-62, 96 h
OVCAR-3 = experiment: Antiproliferative activity against human OVCAR-3 cells after 96 hrs by WST-1 assay; assay type: functional; settings: OVCAR-3, 96 h
SN12C = experiment: Antiproliferative activity against human SN12C cells after 96 hrs by WST-1 assay; assay type: functional
[1] = Inhibition of bovine brain tubulin assembly assessed as decrease in turbidity after 20 mins; set-up: species or system Bos taurus
Method in brief: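 Bovine brain tubulin at 1.0 mg/mL (10 μM) preincubated 15 min at 30 °C with varying compound concentrations, no GTP. Chilled on ice, then GTP added (0.4 mM final). Baseline taken at 0 °C, then rapid jump to 30 °C and turbidity rise followed spectrophotometrically for 20 min. IC50 is the concentration halving the turbidity increase.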

Bos taurus = species: Bos taurus; experiment: Displacement of [3H]colchicine from bovine brain tubulin at 5 uM after 10 mins
DU-145 = experiment: Antiproliferative activity against human DU145 cells after 96 hrs by WST-1 assay; assay type: functional; settings: DU-145, 96 h
Method in brief: (§1)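 DU-145 and MDA-MB-231 cells kept in RPMI-1640 with 10% FBS, penicillin and streptomycin at 37 °C, 5% CO2. Seeded at 5000 cells/well and exposed to 10^-9–10^-4 M compound or vehicle for 96 h. Live cells counted by WST-1. Viability taken as percent of mean control and GI50 derived. Triplicate experiments.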

MDA-MB-231 = experiment: Antiproliferative activity against human MDA-MB-231 cells after 96 hrs by WST-1 assay; assay type: functional; settings: MDA-MB-231, 96 h; method in brief: as §1
HCT-116 = experiment: Antiproliferative activity against human HCT116 cells after 96 hrs by WST-1 assay; assay type: functional; settings: HCT-116, 96 h
MCF7 = experiment: Antiproliferative activity against human MCF7 cells after 96 hrs by WST-1 assay; assay type: functional; settings: MCF7, 96 h

Compound | GI50 (OVCAR-3) [nM] | IC50 [1] [nM] | inhibition (Bos taurus) [%] | GI50 (DU-145) [nM] | GI50 (MDA-MB-231) [nM] | GI50 (HCT-116) [nM] | GI50 (MCF7) [nM] | GI50 (HOP-62) [nM] | GI50 (SF-539) [nM] | GI50 (UACC-62) [nM] | GI50 (SN12C) [nM]
CCc1cc2c(cc1OS(N)(=O)=O)CC[C@@H]1[C@@H]2CC[C@]2(C)[C@@H](OS(N)(=O)=O)CC[C@@H]12 | < 10 | 1300 | 45 |  |  |  |  | < 10 | < 10 | < 10 | 28
CCc1cc2c(cc1OS(N)(=O)=O)CC[C@@H]1[C@@H]2CC[C@]2(C)[C@@H](OS(C)(=O)=O)CC[C@@H]12 | < 10 | 1600 | 49 | 570 | 200 | < 10 |  | < 10 | < 10 | < 10 | < 10
COc1cc2c(cc1OS(N)(=O)=O)CC[C@@H]1[C@@H]2CC[C@]2(C)[C@@H](NS(N)(=O)=O)CC[C@@H]12 |  |  |  | 6130 | 5600 |  |  |  |  |  | 
COc1cc2c(cc1OS(N)(=O)=O)CC[C@@H]1[C@@H]2CC[C@]2(C)[C@@H](OS(N)(=O)=O)CC[C@@H]12 | < 10 | 2200 | 28 |  |  | 45 |  | 51 | 36 | < 10 | 
CCc1cc2c(cc1O)CC[C@@H]1[C@@H]2CC[C@]2(C)[C@@H](N)CC[C@@H]12 |  |  |  | 60800 |  |  |  |  |  |  | 
COc1cc2c(cc1OS(=O)(=O)N(C)C)CC[C@@H]1[C@@H]2CC[C@]2(C)C(=O)CC[C@@H]12 |  | > 40000 |  |  |  |  | > 10000 |  |  |  | 
COc1cc2c(cc1O)CC[C@@H]1[C@@H]2CC[C@]2(C)[C@@H](O)CC[C@@H]12 [2-METHOXYESTRADIOL] | 210 | 7000 | 17 | 1220 |  | 470 |  | 700 | 320 | 360 | 950
COc1cc2c(cc1O)CC[C@@H]1[C@@H]2CC[C@]2(C)C(OS(N)(=O)=O)CC[C@@H]12 (some centres undefined) |  | > 40000 |  |  |  |  |  |  |  |  | 
COc1cc2c(cc1O)CC[C@@H]1[C@@H]2CC[C@]2(C)[C@@H](NS(N)(=O)=O)CC[C@@H]12 |  |  |  | 58600 |  |  |  |  |  |  | 
CCc1cc2c(cc1O)CC[C@@H]1[C@@H]2CC[C@]2(C)[C@@H](CN(C)C)CC[C@@H]12 | 39800 |  |  | 10100 | 9500 | 11500 |  | 21400 | 16200 | 18600 | 43700
CCc1cc2c(cc1O)CC[C@@H]1[C@@H]2CC[C@]2(C)[C@@H](NS(C)(=O)=O)CC[C@@H]12 |  |  |  | > 100000 |  |  |  |  |  |  | 
CCc1cc2c(cc1O)CC[C@@H]1[C@@H]2CC[C@]2(C)[C@@H](C[N+](=O)[O-])CC[C@@H]12 |  |  |  | 12200 | 10400 |  |  |  |  |  | 
COc1cc2c(cc1OS(N)(=O)=O)CC[C@@H]1[C@@H]2CC[C@]2(C)[C@@H](NS(C)(=O)=O)CC[C@@H]12 | 3500 |  |  | 9900 | 5200 | 5600 |  | 9600 | 3200 | 7100 | 23400
CCc1cc2c(cc1O)CC[C@@H]1[C@@H]2CC[C@]2(C)[C@@H](CCN(C)C)CC[C@@H]12 |  |  |  | 7960 | 4740 |  |  |  |  |  | 
CCc1cc2c(cc1O)CC[C@@H]1[C@@H]2CC[C@]2(C)[C@@H](NS(N)(=O)=O)CC[C@@H]12 |  |  |  | > 100000 |  |  |  |  |  |  | 
COc1cc2c(cc1O)CC[C@@H]1[C@@H]2CC[C@]2(C)[C@@H](NS(C)(=O)=O)CC[C@@H]12 | > 100000 |  |  | > 100000 |  | 60300 |  | > 100000 | > 100000 | > 100000 | > 100000
COc1cc2c(cc1OCc1ccccc1)CC[C@@H]1[C@@H]2CC[C@]2(C)[C@@H](OS(C)(=O)=O)CC[C@@H]12 | 2900 |  |  |  |  | 5900 |  | 6900 | 4600 | 14400 | 19900
CCc1cc2c(cc1O)CC[C@@H]1[C@@H]2CC[C@@]2(C)[C@H]1CC[C@@H]2S(C)(=O)=O |  |  |  | > 100000 | > 100000 |  |  |  |  |  | 

The remaining compounds from weak to strong by GI50 (DU-145), led by results:

GI50 (OVCAR-3) [nM] | IC50 [1] [nM] | inhibition (Bos taurus) [%] | GI50 (DU-145) [nM] | GI50 (MDA-MB-231) [nM] | GI50 (HCT-116) [nM] | GI50 (MCF7) [nM] | Compound | GI50 (HOP-62) [nM] | GI50 (SF-539) [nM] | GI50 (UACC-62) [nM] | GI50 (SN12C) [nM]
 |  |  | 5580 |  |  |  | CCc1cc2c(cc1O)CC[C@@H]1[C@@H]2CC[C@]2(C)[C@@H](OS(C)(=O)=O)CC[C@@H]12 |  |  |  | 
 |  |  | 4200 | 2370 |  |  | COc1cc2c(cc1O)CC[C@@H]1[C@@H]2CC[C@]2(C)[C@@H](OS(C)(=O)=O)CC[C@@H]12 |  |  |  | 
 |  |  | 3540 | 2960 |  |  | CCc1cc2c(cc1OS(N)(=O)=O)CC[C@@H]1[C@@H]2CC[C@]2(C)[C@@H](CCN(C)C)CC[C@@H]12 |  |  |  | 
 | 20000 |  | 3400 |  |  |  | CCCc1cc2c(cc1OS(N)(=O)=O)CC[C@@H]1[C@@H]2CC[C@]2(C)C(OS(N)(=O)=O)CC[C@@H]12 (some centres undefined) |  |  |  | 
12600 |  |  | 3050 | 4030 | 9100 |  | CCc1cc2c(cc1OS(N)(=O)=O)CC[C@@H]1[C@@H]2CC[C@]2(C)[C@@H](CN(C)C)CC[C@@H]12 | 13500 | 12600 | 11700 | 18200
 |  |  | 2640 | 3560 |  |  | COc1cc2c(cc1O)CC[C@@H]1[C@@H]2CC[C@]2(C)[C@@H](N)CC[C@@H]12 |  |  |  | 
710 |  |  | 840 | 3520 | 4370 |  | CCc1cc2c(cc1OS(N)(=O)=O)CC[C@@H]1[C@@H]2CC[C@]2(C)[C@@H](NS(C)(=O)=O)CC[C@@H]12 | 4170 | 470 | 5890 | 6920
540 |  |  | 520 | 230 | 780 |  | COc1cc2c(cc1OS(N)(=O)=O)CC[C@@H]1[C@@H]2CC[C@]2(C)[C@@H](OS(C)(=O)=O)CC[C@@H]12 | 1170 | 340 | 650 | 3100
 |  |  | 490 | 120 |  |  | COc1cc2c(cc1O)CC[C@@H]1[C@@H]2CC[C@]2(C)[C@@H](CC#N)CC[C@@H]12 |  |  |  | 
 | 3300 | 22 | 460 | 120 |  |  | COc1cc2c(cc1OS(N)(=O)=O)CC[C@@H]1[C@@H]2CC[C@]2(C)C(=O)CC[C@@H]12 |  |  |  | 
 | 1300 | 46 | 380 |  |  |  | Cc1cc2c(cc1OS(N)(=O)=O)CC[C@@H]1[C@@H]2CC[C@]2(C)C(OS(N)(=O)=O)CC[C@@H]12 (some centres undefined) |  |  |  | 
< 10 | 2100 | 37 | 190 | 230 | < 10 |  | CCc1cc2c(cc1OS(N)(=O)=O)CC[C@@H]1[C@@H]2CC[C@]2(C)[C@@H](CS(C)(=O)=O)CC[C@@H]12 | < 10 | < 10 | 10700 | < 10
25 | 1700 | 74 | 140 | 170 | 41 |  | CCc1cc2c(cc1OS(N)(=O)=O)CC[C@@H]1[C@@H]2CC[C@]2(C)[C@@H](C[N+](=O)[O-])CC[C@@H]12 | 31 | 21 | 63 | 66
 | 3600 | 28 | 110 | 230 |  |  | CCc1cc2c(cc1OS(N)(=O)=O)CC[C@@H]1[C@@H]2CC[C@@]2(C)[C@H]1CC[C@@H]2S(C)(=O)=O |  |  |  | 
 | 1300 | 78 | 62 | 71 |  |  | COc1cc2c(cc1OS(N)(=O)=O)CC[C@@H]1[C@@H]2CC[C@]2(C)[C@@H](CC#N)CC[C@@H]12 |  |  |  | 
 |  |  | 54 | 141 |  |  | CCc1cc2c(cc1OS(N)(=O)=O)CC[C@@H]1[C@@H]2CC[C@]2(C)[C@@H](CC#N)CC[C@@H]12 |  |  |  | 

Reference: ChEMBL document CHEMBL1156957, “Synthesis, antitubulin, and antiproliferative SAR of analogues of 2-methoxyestradiol-3,17-O,O-bis-sulfamate” (J Med Chem, 2010)
